PKD1 kinase inh = PKD1 (human) kinase inhibition. Q15139. PKD1 kinase fluorescence polarization assay. inhibition, % (concentration not given with the values). 200,000 compounds, 0.056% hits; in the data active means inhibition above about 50%
Target sequence (Q15139 whole entry, looked up): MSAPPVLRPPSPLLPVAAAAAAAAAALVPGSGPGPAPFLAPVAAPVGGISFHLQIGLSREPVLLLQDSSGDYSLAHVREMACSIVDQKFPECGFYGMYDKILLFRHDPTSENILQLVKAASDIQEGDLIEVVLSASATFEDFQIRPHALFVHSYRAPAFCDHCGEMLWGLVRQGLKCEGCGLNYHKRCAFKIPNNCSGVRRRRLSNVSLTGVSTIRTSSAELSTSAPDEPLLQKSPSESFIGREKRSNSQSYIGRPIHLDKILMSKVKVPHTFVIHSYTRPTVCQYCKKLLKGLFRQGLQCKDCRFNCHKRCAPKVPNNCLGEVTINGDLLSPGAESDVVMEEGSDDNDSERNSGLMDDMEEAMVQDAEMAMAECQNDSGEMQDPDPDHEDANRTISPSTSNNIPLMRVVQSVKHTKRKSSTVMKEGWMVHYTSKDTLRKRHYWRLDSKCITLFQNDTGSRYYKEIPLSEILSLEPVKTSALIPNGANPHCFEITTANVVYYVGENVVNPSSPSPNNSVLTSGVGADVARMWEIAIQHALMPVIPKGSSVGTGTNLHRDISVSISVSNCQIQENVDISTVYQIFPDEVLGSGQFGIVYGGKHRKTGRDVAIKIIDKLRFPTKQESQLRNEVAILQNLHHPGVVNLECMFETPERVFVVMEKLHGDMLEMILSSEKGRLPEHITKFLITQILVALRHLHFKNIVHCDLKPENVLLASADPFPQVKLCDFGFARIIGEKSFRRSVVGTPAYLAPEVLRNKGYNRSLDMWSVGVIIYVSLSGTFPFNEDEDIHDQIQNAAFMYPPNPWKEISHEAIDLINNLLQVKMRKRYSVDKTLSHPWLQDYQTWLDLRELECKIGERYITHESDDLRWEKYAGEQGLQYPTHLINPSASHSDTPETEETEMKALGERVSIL
MT stabilize HCS = microtubule stabilization, imaging screen. HeLa tubulin immunostaining HCS, 24 h; share of cells brighter than vehicle mean+2SD. % tubulin-high responders, % at 10 µM. 200,000 compounds, 0.83% hits. AID 2205;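 active means plate Z-score above 3 for both tubulin-high and condensed-nucleus cell shares, with cell loss under 80%, at 10 µM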;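 further: anti alpha tubulin signal scored within the nucleus-defined area of each cell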
b-catenin transl = modulators of beta-catenin nuclear translocation | HeLa beta-catenin nuclear translocation, immunofluorescence imaging | nuclear translocation activity, % at 5 µM | 190,000 compounds, 0.3% hits | AID 1665;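 active means nuclear translocation activity above 50% at 5 µM, with a well cell count of 50 or more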;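 further: per-cell ratio of nuclear to cytoplasmic median beta-catenin stain intensity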
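Assay system: human HeLa cells, native beta-catenin; doses: 5 µM primary, 0.02–20 µM confirmation; incubation: compound treatment 24 h, 37°C, 5% CO2; technique: fluorescence imaging of beta-catenin antibody stain plus DAPI; measure: % activation, nuclear-to-cytoplasmic median beta-catenin signal ratio per cell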
ABCG2 block = blocks JC-1 efflux by human ABCG2 transporter | inhibition, % at 6.6 µM | IgMXP3 cells, flow cytometry | AID 1325 | 190,000 compounds, 0.1% hits;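 active means inhibition above 80%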
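Times: 10 min at 25 °C | Test system: Two drug-resistant human cell lines, ABCG2 and ABCB1 | Quantity: 3 million cells/mL final, two lines in 1:1 ratio | Signal: Flow cytometry, 530 nm JC-1 signal | Dosing: Compound at 6.6 µM | Controls: Nicardipine and DMSO wells | Reagent: JC-1 as fluorescent efflux pump substrate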
ABCB1 block = human ABCB1 inhibition, ABCG2 as counter-screen; CCRF-Adr cells, JC-1 efflux, flow cytometry; 190,000 compounds, 0.067% hits; inhibition, % at 6.6 µM; AID 1326; in the data active means inhibition above about 40%;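 further: higher value means more JC-1 retained so stronger ABCB1 efflux block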
Each line names hits and unclear results; the compound was inactive in the other large screens. Hits are enriched below; roughly 1% of the tested compounds scored in any of these assays.

COc1cc(NC(=O)c2ccc([N+](=O)[O-])cc2)ccc1NC(=O)C(C)C	none
O=c1oc2ccccc2c(Nc2ccc3ccccc3c2)c1[N+](=O)[O-]	MT stabilize HCS 46
N=c1c2c(ncn1Cc1ccco1)Oc1cc(O)ccc1C2c1ccccc1 (configuration not stated)	none (no result: PKD1 kinase inh, MT stabilize HCS, ABCG2 block, ABCB1 block)
O=C1CCCc2cc3c(cc21)CC1(C3)Cc2cc3c(cc2C1)C(=O)CCC3	b-catenin transl 72.0 (no result: PKD1 kinase inh, MT stabilize HCS, ABCG2 block, ABCB1 block)
CCOC(=O)c1ccc(N2CCOCC2)c(NC(=O)c2c(-c3ccccc3)noc2C)c1	b-catenin transl 125 (no result: PKD1 kinase inh, MT stabilize HCS, ABCG2 block, ABCB1 block)
Cc1cccc(/C=N/N2CCN(c3ccccc3)CC2)c1	none (no result: ABCB1 block)
CCn1ncc(C2=NOC(C(=O)Nc3cccc(O)c3)C2)c1C (configuration not stated)	none
CCOc1ccc(OCC)c(-c2c(=O)n(OCc3ccccc3Br)c3ccccc3[n+]2[O-])c1	none
COC(=O)C1=C(C)N(CCc2c[nH]c3ccc(OC)cc23)C(=O)C1	none
COc1ccc(S(=O)(=O)Nc2ccccc2C(F)(F)F)cc1	none
COc1ccc(-c2nnc(SCC(=O)Nc3ncc(C)s3)n2-c2ccccc2)cc1OC	MT stabilize HCS 58.5
CCN(CCCNC(=O)CCc1nc(-c2ccc(OC)cc2)no1)c1cccc(C)c1	none (no result: b-catenin transl)
CN1/C(=C\C=C2/SC(=S)N(CC(=O)O)C2=O)C(C)(C)c2ccccc21	none
Cc1onc(-c2ccccc2)c1C(=O)Nc1cc(C(F)(F)F)ccc1N1CCOCC1	MT stabilize HCS 33, b-catenin transl 70
CCc1ccc(CN(C)CC(=O)Nc2sccc2C#N)cc1	none (no result: b-catenin transl)
COc1ccc(C2CC(c3cccs3)=NN2S(C)(=O)=O)cc1 (configuration not stated)	none (no result: PKD1 kinase inh, MT stabilize HCS, ABCG2 block, ABCB1 block)
COc1ccc(/C=N/NC(=O)c2cccnc2)cc1CSc1ccccn1	b-catenin transl 64.9 (no result: PKD1 kinase inh, MT stabilize HCS, ABCG2 block, ABCB1 block)
CCC(C)n1c(SCC(=O)Nc2cc(C)on2)nc2ccccc2c1=O (configuration not stated)	MT stabilize HCS 38.6
C/C(=N\NC(N)=S)c1ccc2c(c1)OCCO2	none (no result: PKD1 kinase inh, MT stabilize HCS, ABCG2 block, ABCB1 block)
COc1ccc(/C=N/NC(=O)CCn2cnc(-c3ccccc3)c2-c2ccccc2)cc1	b-catenin transl 60.1
CCN(CC)c1ccc(/C=C(\C#N)C(N)=O)cc1	none
CC1CCN(C(=O)C2CCN(S(=O)(=O)c3cccc4nsnc34)CC2)CC1	none
O=C(N/N=C/c1ccc2c(c1)OCO2)c1cc(-c2ccncc2)nc2ccccc12	MT stabilize HCS 21
O=C(N/N=C/c1ccsc1)c1cc(-c2ccncc2)nc2ccccc12	MT stabilize HCS 13
Cc1nc(/C=C/c2ccccc2)[nH]c(=O)c1-c1ccccc1	MT stabilize HCS 9.2
COc1ccc(Nc2ncnc3c2cnn3-c2ccccc2)cc1OC	none
Cc1ccc(C)c(C(=O)Nc2cc(C)nn2-c2nc(C)cc(C)n2)c1	MT stabilize HCS 12.9
O=C(N/N=C/c1ccc([N+](=O)[O-])o1)c1cc(-c2ccc(-c3ccccc3)cc2)nc2ccccc12	MT stabilize HCS 12
Cc1ccc(S(=O)(=O)Nc2ccc3c4c(cccc24)CC3)c(C)c1	MT stabilize HCS 41.7 (no result: b-catenin transl, ABCG2 block, ABCB1 block)
Cc1nc(NC(=O)c2ccc(F)cc2)sc1C(=O)Nc1ccc2c(c1)CCC2	none (no result: b-catenin transl)
Cc1cc(C)c2nc(Cl)c(C3NC(=O)c4ccccc4N3)cc2c1 (configuration not stated)	none
COC(=O)c1sccc1NC(=S)N1CCN(c2cc(C)ccc2C)CC1	MT stabilize HCS 17.3
Cc1cccc(-n2ncc3c(NCc4ccccc4)ncnc32)c1	none
CCOc1cc(Cl)c(NC(=O)CC)cc1OCC	none (no result: b-catenin transl)
O=C(COc1ccc(S(=O)(=O)N2CCOCC2)cc1)Nc1ccc(Cl)c(C(F)(F)F)c1	MT stabilize HCS 32.4
C=CCOc1ccc2nc(NC(=O)OC)[nH]c2c1	MT stabilize HCS 38.1, b-catenin transl 109.0
CCN1/C(=C/c2ccc3cc(C)ccc3[n+]2CC)Sc2cc(C)c(C)cc21	none
CC(=O)c1cccc(NC(=O)NNC(=O)CCC(=O)Nc2ccc(C)c(C)c2)c1	none
COc1ccc(C2C(C(=O)O)CCC(=O)N2c2ccc(C)cc2)cc1OC (configuration not stated)	none (no result: PKD1 kinase inh, MT stabilize HCS, ABCG2 block, ABCB1 block)
COc1ccc(-n2nc(C(=O)Nc3nc4ccc(OC)cc4s3)c3ccccc3c2=O)c(OC)c1	none
CC(=O)OCC1OC(OC(C)=O)C(NC(=O)c2cccnc2)C(OC(C)=O)C1OC(C)=O (configuration not stated)	none
CCCOP(=O)(c1ccc(N(C)C)cc1)C(Nc1ccccc1)c1ccc(C)cc1 (configuration not stated)	none (no result: PKD1 kinase inh, MT stabilize HCS, ABCG2 block, ABCB1 block)
CCCCn1c(CN2CCN(c3cccc(Cl)c3)CC2)nc2c1c(=O)[nH]c(=O)n2C	MT stabilize HCS 35
CCN(C)c1ccc(/C=N\n2nnnc2N)cc1	MT stabilize HCS 25 (no result: b-catenin transl)
COc1ccc(-n2c(SCC(=O)Nc3sc4c(c3C#N)CCCC4)nnc2-c2ccccc2OC)cc1	none
COc1ccc(CC(=O)NCc2cccs2)cc1	MT stabilize HCS 43, b-catenin transl 54
CC(/C=N/NC(=O)CSc1nc2ccccc2n1C)=C\c1ccco1	MT stabilize HCS 17
CCCCC(=O)Nc1cc(Cl)ccc1C(=O)O	none
Clc1cccc(/C(Cc2nc3ccccc3[nH]2)=N\Nc2ccccc2)c1	none
CCOc1c(OC)cccc1C1CC(=O)Nc2cc3c(cc21)OCCO3 (configuration not stated)	MT stabilize HCS 22
CN=C1CC(C)(C)CC(=O)/C1=C(/O)CCCN1C(=O)c2ccccc2C1=O	none
CCCCC(=NCCc1c(C)[nH]c2ccc(OC)cc12)C1=C(O)CC(c2ccccc2)CC1=O (configuration not stated)	MT stabilize HCS 16.5
C=C(C)COc1ccc(-c2[nH]ncc2-c2ccc(OC)c(OC)c2)c(O)c1	MT stabilize HCS 58
C=CCNc1nc(-c2ccccc2)c(C(=O)OCC)cc1C#N	MT stabilize HCS 33.2
c1ccc(-n2cnc3cc(NCc4cccs4)ccc32)cc1	MT stabilize HCS 40.9
C/C(CC(=O)NCc1ccccc1)=N\NC(=O)c1cnccn1	none
N#C/C(=C\c1cccn1-c1ccccc1)C(=O)NC1CCCCC1	MT stabilize HCS 30.4
O=C(N/N=C/c1ccc(-c2ccccc2Cl)o1)c1ccccc1	MT stabilize HCS 32 (no result: b-catenin transl)
Cc1ccc(C(=O)NCC(=O)OCC(=O)NC2CCS(=O)(=O)C2)cc1C (configuration not stated)	none
CCOc1ccc(/C=N/NC(=O)c2cc(-c3ccco3)nc3ccccc23)cc1	none (no result: b-catenin transl)
Cc1cc(NC(=O)CSc2nc(C(C)(C)C)nc3ccccc23)no1	MT stabilize HCS 14.2
NC(=O)c1c(NC(=O)CSc2nnc(-c3ccco3)n2-c2ccccc2)sc2c1CCC2	MT stabilize HCS 23.4
COc1ccccc1NC(=O)c1ccc(NC(=O)COC(=O)CCC2CCCC2)cc1	none
CCNc1nc(OC)nc(SCC(=O)Nc2ccccc2)n1	MT stabilize HCS 13
COc1ccc(C2CC(c3cccs3)=Nc3ccccc3S2)cc1 (configuration not stated)	MT stabilize HCS 20.6
